From the array DNA melting data of Ke et al. (doi:10.1101/2024.01.08.574731)

Key:
[1] = folding enthalpy; higher = less favourable; fluorescence melt of hairpins on a sequencing array, two-state fit; conditions: sodium 0.088 M
Procedure, shortened: (§1)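 Folding enthalpy and melting temperature were estimated with bootstrapped two-state fits and combined across four replicates by inverse-variance weighting, with fitted temperatures raised by 9.35 °C to match UV melts. The data were Cy3 fluorescence of library hairpins, with annealed Cy3 and quencher oligos, on a sequenced MiSeq flow cell in 50 mM Na-HEPES pH 8.0, 25 mM NaCl, imaged in 2.5 °C steps up to 60 °C and normalised to pre-quench Cy3 and control constructs.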

[2] = melting temperature; fluorescence melt of hairpins on a sequencing array, two-state fit, raised by 9.35 °C to match UV melts; conditions: sodium 0.088 M
Procedure, shortened: as §1

Sequence | folding enthalpy [1] | Tm [2]
GACGGAACGAAAGTTGTC (((..(((....)))))) | -19.2 kcal/mol | 30.7 °C
GGTCGTGGAAACATGGCC ((.(.((....)).).)) | -24 kcal/mol | 45.8 °C
GGCACCGAAAGGTTGGCC ((((((....)))..))) | -28.1 kcal/mol | 53.3 °C
GTGGTGCGAAAGCATCAC (((.(((....))).))) | -30.4 kcal/mol | 67 °C
GATTCCGAAAGGACATC ((((((....))).))) | -21.4 kcal/mol | 39.2 °C
GATCCGCGACGGATC ((((((...)))))) | -39 kcal/mol | 57.9 °C
CGCCCTCGGAAACGAGCG (((..(((....)))))) | -12.2 kcal/mol | 34.5 °C
GATCTTTTGAAGATC ((((((...)))))) | -27.8 kcal/mol | 43.6 °C
GTCCAGGAAACTGGAC ((((((....)))))) | -34 kcal/mol | 62.4 °C
GCGGAAGGAAACTCCCGC ((((.((....)).)))) | -36.2 kcal/mol | 50 °C
GTCCTCCCGAAAGGGGAC (((..(((....)))))) | -14.3 kcal/mol | 44.8 °C
GCGGTTCCGAAAGGACGC (((..(((....)))))) | -25 kcal/mol | 51.7 °C
GCGCACGAAAGTGACGC ((((((....))).))) | -24 kcal/mol | 63.3 °C
GCACTGCGAAAGCTGCGC ((.(.((....)).).)) | -22.5 kcal/mol | 57.1 °C
GCCGGCGAAAGCCTCGGC ((((((....)))..))) | -19.9 kcal/mol | 53.3 °C
GATCAATTCTTTGATC ((((((....)))))) | -35.9 kcal/mol | 47.8 °C
GGATCCGAAAGGATTTCC ((((((....)))..))) | -13.7 kcal/mol | 37.4 °C
GGAGTGGGAAACCGCTCC ((((.((....)).)))) | -44.3 kcal/mol | 57.8 °C
GCACCGGGAAACCGGCAC (..((((....))))..) | -8.06 kcal/mol | 28.3 °C
GATCTAAGGTTAGATC ((((((....)))))) | -31.6 kcal/mol | 39.3 °C
GACATCCGAAAGGAGTC (((.(((....)))))) | -21.2 kcal/mol | 45.4 °C
GCTACGGCGAAAGCCAGC (((..(((....)))))) | -13.3 kcal/mol | 42.9 °C
GGACCGGGAAACCGACCC ((..(((....)))..)) | -18 kcal/mol | 31.1 °C

Sequence | folding enthalpy [1] | Tm [2]
GATCGAAATATCGATC ((((((....)))))) | -32.7 kcal/mol | 49 °C
GGGCTACCGAAAGGTCCC (((..(((....)))))) | -18.8 kcal/mol | 39.4 °C
GCAAAGCCGAAAGGCTGC (((..(((....)))))) | -14.2 kcal/mol | 54 °C
GCAGTCGAAAGACTATGC ((((((....)))..))) | -17.8 kcal/mol | 46.2 °C
GTACGCCGAAAGGCTAC (((.(((....)))))) | -15.1 kcal/mol | 47.6 °C
GGACTTGGAAACGAGTCC (((((.(....).))))) | -39.4 kcal/mol | 52.4 °C
GCCGGGCGAAAGCCCTGC ((.((((....)))).)) | -14.9 kcal/mol | 57.2 °C
GTGGAACGAAAGTTGCAC (((.(((....))).))) | -40.3 kcal/mol | 56.5 °C
GAGAGGCGAAAGCCGCTC (((.(((....))).))) | -18.9 kcal/mol | 66.1 °C
GATCAAAGGGTTGATC ((((((....)))))) | -28.3 kcal/mol | 39.1 °C
GTGAAGGGAAACCTTCAC (((((((....))))))) | -46.1 kcal/mol | 60 °C
GGCGGTCGAAAGACGGCC (((.(((....))).))) | -34.5 kcal/mol | 68.2 °C
GAAAGGCCGAAAGGCTTC (((..(((....)))))) | -8.26 kcal/mol | 28.5 °C
GATCAATACCTTGATC ((((((....)))))) | -34 kcal/mol | 46.5 °C
GTGCAAGCGAAAGCTCAC (((..(((....)))))) | -13.4 kcal/mol | 42.9 °C
GCGTCTCCGAAAGGACGC (((..(((....)))))) | -33.1 kcal/mol | 56.8 °C
GGTCCCGCGAAAGCGACC (((..(((....)))))) | -11.3 kcal/mol | 37.7 °C
GCCCACGAAAGTGGCGGC ((((((....)))..))) | -14 kcal/mol | 57.6 °C
GCAGTTCGAAAGAATGC (((.(((....)))))) | -21.4 kcal/mol | 41.2 °C
GAAGGGGGAAACCCCCTC ((.((((....)))).)) | -12.7 kcal/mol | 42.4 °C
GATCCCGAAAGGGGGATC ((((((....)))..))) | -20.1 kcal/mol | 51 °C
GACCTCGGAAACGAGACC (..((((....))))..) | -11.8 kcal/mol | 26.1 °C
GGCAATGGAAACGTTGTC (.(((.(....).))).) | -25.9 kcal/mol | 35.8 °C

Sequence | folding enthalpy [1] | Tm [2]
GGGTCCGGAAACAGACCC (((((.(....).))))) | -44.5 kcal/mol | 49.5 °C
GATCGCATAAGCGATC ((((((....)))))) | -32.5 kcal/mol | 69.2 °C
GTGTCCGAAAGGAGGCAC ((((((....)))..))) | -20.6 kcal/mol | 39.5 °C
GCTATACGAAAGTACAGC (((.(((....))).))) | -30.2 kcal/mol | 41.8 °C
GCCCTGCGAAAGCACGGC (((.(((....))).))) | -39.6 kcal/mol | 52 °C
GATTCCGAAAGGAGTATC ((((((....)))..))) | -15.7 kcal/mol | 27.1 °C
GCGTCTCGAAAGAGCGC (((.(((....)))))) | -31 kcal/mol | 66.8 °C
CGGTACGGAAACGTGCCG (((.(((....))).))) | -37.5 kcal/mol | 59.8 °C
GCCTCTACGAAAGTAGGC (((..(((....)))))) | -12.2 kcal/mol | 47.9 °C
GTGCTTGGAAACAAGTAC ((.((((....)))).)) | -32.3 kcal/mol | 49.2 °C
GAACAACGAAAGTTATTC (((.(((....))).))) | -18.4 kcal/mol | 30.1 °C
GTGGTTCGAAAGAAGCAC (((.(((....))).))) | -41.7 kcal/mol | 60.1 °C
GAGTGCGAAAGCAAACTC ((((((....)))..))) | -20.8 kcal/mol | 47.2 °C
GTCCTCCGAAAGGAAGAC (((.(((....))).))) | -27.5 kcal/mol | 43.9 °C
GATCATGGAGATGATC ((((((....)))))) | -37.5 kcal/mol | 49.7 °C
GTCTTGCGAAAGCAGAC (((.(((....)))))) | -22.8 kcal/mol | 52.1 °C
GATCGCTGCGGCGATC ((((((....)))))) | -38.9 kcal/mol | 68.9 °C
GACGAAGGAAACTTCGTC (((((((....))))))) | -43.9 kcal/mol | 63.5 °C
GGAGTCGAAAGACCTCC ((((((....))).))) | -24.5 kcal/mol | 50 °C
GATCGACATGTCGATC ((((((....)))))) | -41.7 kcal/mol | 61.3 °C
GAGACCGAAAGGTAGCTC ((((((....)))..))) | -18.5 kcal/mol | 39.6 °C
GCCGACGAAAGTCTGGC ((((((....))).))) | -34.6 kcal/mol | 58.2 °C
GGTCTTGGAAACAAGATC (.(((((....))))).) | -25.7 kcal/mol | 44.5 °C
